The text below walks through data of paper PMC8897208 (Acta Pharmaceutica Sinica. B, 2021).

Structures are written as SMILES.

One experiment deals with MiaPaCa-2 cells. The experiment can be described thus: Western blot of SIRT6 substrates H3K9Ac, H3K18Ac, H3K56Ac. The experiment is classed as cell-based. Conditions: MiaPaCa-2, different concentrations of JYQ-42, Western blot. The gist of the method: (§1)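 BXPC-3 cells were grown in RPMI1640 and MiaPaCa-2 cells in DMEM, each with 10% FBS and penicillin/streptomycin, at 37 °C under 5% CO2. Both lines were STR-verified. Cells took test compound at 0, 10, 20 or 40 μmol/L for 24 or 48 h and were lysed in 1× SDS loading buffer. Proteins were separated on 12% SDS-PAGE and transferred to PVDF. Blocking used Tris-NaCl pH 7.5 with Tween-20 and 5% milk. Detection was chemiluminescent (HRP), with β-actin as loading control.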

The next experiment addresses T1, HDAC7 (Homo sapiens, UniProt Q8WUI4).
T1 sequence (Q8WUI4 1-952): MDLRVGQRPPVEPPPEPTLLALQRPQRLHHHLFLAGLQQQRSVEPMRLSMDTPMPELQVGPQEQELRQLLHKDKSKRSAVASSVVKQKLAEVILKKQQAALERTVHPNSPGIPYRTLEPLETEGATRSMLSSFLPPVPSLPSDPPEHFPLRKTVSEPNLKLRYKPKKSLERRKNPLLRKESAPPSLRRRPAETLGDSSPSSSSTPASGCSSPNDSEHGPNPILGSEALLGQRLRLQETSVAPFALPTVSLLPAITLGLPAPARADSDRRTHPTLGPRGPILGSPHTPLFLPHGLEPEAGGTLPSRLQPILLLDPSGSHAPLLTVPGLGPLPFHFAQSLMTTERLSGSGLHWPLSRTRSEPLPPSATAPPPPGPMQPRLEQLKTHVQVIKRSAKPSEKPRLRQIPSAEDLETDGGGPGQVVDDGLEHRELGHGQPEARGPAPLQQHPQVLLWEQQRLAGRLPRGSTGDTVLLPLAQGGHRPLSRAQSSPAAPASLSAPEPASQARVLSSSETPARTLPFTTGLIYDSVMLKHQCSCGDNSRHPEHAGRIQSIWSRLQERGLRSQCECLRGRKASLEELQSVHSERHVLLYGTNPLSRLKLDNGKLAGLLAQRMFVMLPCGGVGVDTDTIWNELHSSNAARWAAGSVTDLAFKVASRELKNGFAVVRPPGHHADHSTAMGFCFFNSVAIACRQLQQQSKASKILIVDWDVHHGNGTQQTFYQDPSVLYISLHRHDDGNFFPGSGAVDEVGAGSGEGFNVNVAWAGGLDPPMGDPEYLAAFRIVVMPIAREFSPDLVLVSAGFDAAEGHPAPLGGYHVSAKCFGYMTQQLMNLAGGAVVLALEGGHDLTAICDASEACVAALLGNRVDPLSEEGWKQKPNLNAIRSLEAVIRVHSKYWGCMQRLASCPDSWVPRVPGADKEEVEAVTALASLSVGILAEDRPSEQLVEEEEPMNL
The experiment is described as follows: HDACs selectivity assay. It is filed as biochemical. The gist of the method: (§2)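 Enzyme selectivity panel was run by an outside contract lab to its standard assay protocols. IC50 values came from dose–response fitting of the data points. Each experiment was done independently at least three times.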

The subject of another experiment is BXPC-3 cells. The experiment can be described thus: Western blot of SIRT6 substrates H3K9Ac, H3K18Ac, H3K56Ac. It is filed as cell-based. The note with it: BXPC-3, indicated doses of JYQ-42 for 24 h. The gist of the method: as §1
In general terms: Immunoblotting shows a protein as a band on a membrane.

A further experiment addresses HDAC2 (Homo sapiens, UniProt Q92769). The experiment can be described thus: HDACs selectivity assay. The experiment is classed as biochemical. The gist of the method:
as §2

The target of another experiment is HDAC3 (Homo sapiens, UniProt O15379). The experiment is described as follows: HDACs selectivity assay. It is filed as biochemical. An outline of the steps: as §2
For another experiment, the target named is T2, SIRT1 (Homo sapiens, UniProt Q96EB6).
T2 sequence (Q96EB6 1-747): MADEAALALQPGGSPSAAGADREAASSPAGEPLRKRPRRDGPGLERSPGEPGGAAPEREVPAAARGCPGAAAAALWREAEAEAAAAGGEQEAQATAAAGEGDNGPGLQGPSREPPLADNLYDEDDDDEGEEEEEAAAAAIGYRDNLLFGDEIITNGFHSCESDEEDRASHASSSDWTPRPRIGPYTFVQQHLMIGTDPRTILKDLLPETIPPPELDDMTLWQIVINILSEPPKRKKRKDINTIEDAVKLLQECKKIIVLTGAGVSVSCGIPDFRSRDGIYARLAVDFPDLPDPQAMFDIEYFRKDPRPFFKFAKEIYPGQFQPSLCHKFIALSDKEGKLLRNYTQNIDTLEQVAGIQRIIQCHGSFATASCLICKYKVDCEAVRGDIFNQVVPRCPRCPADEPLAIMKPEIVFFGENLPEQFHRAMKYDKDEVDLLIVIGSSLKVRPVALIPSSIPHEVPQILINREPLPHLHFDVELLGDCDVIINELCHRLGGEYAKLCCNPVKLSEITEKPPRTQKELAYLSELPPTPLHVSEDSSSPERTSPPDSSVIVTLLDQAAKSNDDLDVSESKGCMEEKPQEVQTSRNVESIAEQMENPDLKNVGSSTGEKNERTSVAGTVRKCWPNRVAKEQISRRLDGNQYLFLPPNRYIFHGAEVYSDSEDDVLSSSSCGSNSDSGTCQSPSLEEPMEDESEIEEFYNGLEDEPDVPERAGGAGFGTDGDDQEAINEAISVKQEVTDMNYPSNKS
The experiment can be described thus: HDACs selectivity assay. The experiment is classed as biochemical. An outline of the steps: as §2

Experiment [1] concerns SIRT6 mutants (Y5A, T57A, P62A, D63A, P67A, H68A, V70A, P80A, K81A, Y257A). The experiment is described as follows: FDL assay on SIRT6 Pocket Z mutants. The experiment is classed as biochemical, human. The gist of the method:
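SIRT6 point mutants were made by site-directed mutagenesis. Each plasmid was expressed separately in E. coli BL21 (LB, 100 μg/mL ampicillin, 37 °C), induced with 0.5 mmol/L IPTG at OD600 0.8 for 18 h at 16 °C, and purified as for wild type.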

Another experiment addresses T3, SIRT3 (Homo sapiens, UniProt Q9NTG7).
T3 sequence (Q9NTG7 1-399): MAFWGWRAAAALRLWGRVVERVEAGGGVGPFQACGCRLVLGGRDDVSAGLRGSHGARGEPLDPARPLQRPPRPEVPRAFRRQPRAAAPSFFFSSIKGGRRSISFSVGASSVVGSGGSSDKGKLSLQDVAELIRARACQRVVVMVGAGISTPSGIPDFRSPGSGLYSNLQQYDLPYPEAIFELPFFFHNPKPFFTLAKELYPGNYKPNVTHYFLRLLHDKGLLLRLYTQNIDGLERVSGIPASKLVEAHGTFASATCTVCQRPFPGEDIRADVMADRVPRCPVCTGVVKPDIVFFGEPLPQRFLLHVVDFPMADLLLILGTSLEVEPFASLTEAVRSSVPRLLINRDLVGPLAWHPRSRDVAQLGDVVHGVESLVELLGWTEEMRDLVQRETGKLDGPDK
The experiment is described as follows: HDACs selectivity assay. The experiment is classed as biochemical. An outline of the steps: as §2

Broadly, the IC50 is the midpoint of a concentration-inhibition curve. A lower IC50 goes with greater potency.

HDAC2, sequence (Q92769 whole entry): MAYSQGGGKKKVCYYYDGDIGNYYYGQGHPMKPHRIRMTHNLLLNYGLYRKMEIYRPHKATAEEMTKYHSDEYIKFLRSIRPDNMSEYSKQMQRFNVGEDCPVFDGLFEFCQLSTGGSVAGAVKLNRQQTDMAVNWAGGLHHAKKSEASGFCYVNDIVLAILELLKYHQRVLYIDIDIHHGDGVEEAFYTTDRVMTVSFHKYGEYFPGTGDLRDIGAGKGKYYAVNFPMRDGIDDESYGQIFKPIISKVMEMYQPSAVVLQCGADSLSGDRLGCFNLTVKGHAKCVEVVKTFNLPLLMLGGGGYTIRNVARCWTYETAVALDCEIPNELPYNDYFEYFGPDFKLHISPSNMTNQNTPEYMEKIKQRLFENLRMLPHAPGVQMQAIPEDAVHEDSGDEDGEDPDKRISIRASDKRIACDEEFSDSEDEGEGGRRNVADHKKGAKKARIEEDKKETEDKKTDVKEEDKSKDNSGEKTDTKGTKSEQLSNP
HDAC3, sequence (O15379 whole entry): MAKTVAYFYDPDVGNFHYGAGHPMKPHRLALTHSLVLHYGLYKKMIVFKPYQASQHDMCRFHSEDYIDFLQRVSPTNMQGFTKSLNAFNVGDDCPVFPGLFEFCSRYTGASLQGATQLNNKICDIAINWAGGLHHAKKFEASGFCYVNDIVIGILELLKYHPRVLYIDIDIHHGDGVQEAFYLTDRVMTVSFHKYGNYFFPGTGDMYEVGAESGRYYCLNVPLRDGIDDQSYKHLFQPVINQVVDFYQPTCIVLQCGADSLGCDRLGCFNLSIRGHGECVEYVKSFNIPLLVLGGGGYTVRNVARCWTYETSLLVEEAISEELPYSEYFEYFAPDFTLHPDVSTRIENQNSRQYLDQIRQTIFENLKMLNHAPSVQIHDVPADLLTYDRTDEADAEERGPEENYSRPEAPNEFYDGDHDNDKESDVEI
HDAC3, sequence (Q9Y618 395-489 partner limits assumed): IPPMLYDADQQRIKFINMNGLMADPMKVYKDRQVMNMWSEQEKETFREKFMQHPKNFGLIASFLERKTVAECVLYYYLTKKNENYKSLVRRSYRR

Take `Nc1nonc1-n1cc(C(=O)N/N=C/c2cc(Cl)cc(C(F)(F)F)c2)nn1` [JYQ-42]: the “levels of H3K9Ac, H3K18Ac and H3K56Ac” value in the experiment on MiaPaCa-2 cells was “increased the levels of H3K9Ac, H3K18Ac and H3K56Ac in a dose-dependent manner”; in the experiment on BXPC-3 cells it was “increased the levels of H3K9Ac, H3K18Ac and H3K56Ac in a dose-dependent manner”. Besides, the IC50 against HDAC7, at HDAC2, against HDAC3, on SIRT1 and against SIRT3 was above 100 µM throughout. Further, the “IC50 values on SIRT6 mutants” value in experiment [1] (Y5A, T57A, P62A, D63A, P67A, H68A, V70A, P80A, K81A, Y257A versus wild type) is on record as “increased”. Moreover, in experiment [1] (mutations T57A and H68A), the “inhibition of SIRT6 deacetylation, T57A and H68A mutants” value was “completely disrupted JYQ-42 inhibition”.
